Assay results reported in paper PMC9732910 (Genes & Development, 2022).
Substitutions are numbered along the chain they refer to. Entries after “also recorded” stand apart in the source; their conditions may differ. *1 amine or outer side, *2 acyl side, *3 side chain or, on linkers, in order; H or OH if unused. Where a SMILES comes first, the peptide text is derived from it. Bridges are numbered along the chain shown (N, C = ends). Primed or numbered codes have the meaning given here. Where no end group is shown, it is not given here. The star is where a group is joined. Lys(Biotin) = O=C(CCCC[C@@H]1SC[C@@H]2NC(=O)N[C@@H]21)NCCCC[C@H](N[*:1])C(=O)[*:2]; PEG3′ = PEG3 spacer coupled to the N-terminus before Fmoc-Lys(Biotin); FITC = O=C1OC2(c3ccc(O)cc3Oc3cc(O)ccc32)c2ccc(NC(=S)*)cc21; mXylylene = c1cc(C[*:1])cc(C[*:2])c1

T1: KLHL20^K498A (Homo sapiens, UniProt Q9Y2M5, K498A)
T1 sequence (Q9Y2M5 317-603 K498A): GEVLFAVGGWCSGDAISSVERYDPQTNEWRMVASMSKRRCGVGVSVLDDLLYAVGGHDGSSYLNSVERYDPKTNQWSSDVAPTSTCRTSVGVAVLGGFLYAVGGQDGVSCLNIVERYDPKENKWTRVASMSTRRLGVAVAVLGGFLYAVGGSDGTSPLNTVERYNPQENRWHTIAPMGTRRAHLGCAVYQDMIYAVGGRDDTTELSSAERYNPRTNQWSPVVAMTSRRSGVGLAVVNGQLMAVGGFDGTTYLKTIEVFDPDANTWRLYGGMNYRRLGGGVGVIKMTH

T2: KLHL20^H499G (Homo sapiens, UniProt Q9Y2M5, H499G)
T2 sequence (Q9Y2M5 317-603 H499G): T1 sequence (Q9Y2M5 317-603 K498A) with A182K, H183G

T3: KLHL20^L592G (Homo sapiens, UniProt Q9Y2M5, L592G)
T3 sequence (Q9Y2M5 317-603 L592G): T1 sequence (Q9Y2M5 317-603 K498A) with A182K, L276G

T4: KLHL20 (Homo sapiens, UniProt Q9Y2M5)
T4 sequence (Q9Y2M5 1-609): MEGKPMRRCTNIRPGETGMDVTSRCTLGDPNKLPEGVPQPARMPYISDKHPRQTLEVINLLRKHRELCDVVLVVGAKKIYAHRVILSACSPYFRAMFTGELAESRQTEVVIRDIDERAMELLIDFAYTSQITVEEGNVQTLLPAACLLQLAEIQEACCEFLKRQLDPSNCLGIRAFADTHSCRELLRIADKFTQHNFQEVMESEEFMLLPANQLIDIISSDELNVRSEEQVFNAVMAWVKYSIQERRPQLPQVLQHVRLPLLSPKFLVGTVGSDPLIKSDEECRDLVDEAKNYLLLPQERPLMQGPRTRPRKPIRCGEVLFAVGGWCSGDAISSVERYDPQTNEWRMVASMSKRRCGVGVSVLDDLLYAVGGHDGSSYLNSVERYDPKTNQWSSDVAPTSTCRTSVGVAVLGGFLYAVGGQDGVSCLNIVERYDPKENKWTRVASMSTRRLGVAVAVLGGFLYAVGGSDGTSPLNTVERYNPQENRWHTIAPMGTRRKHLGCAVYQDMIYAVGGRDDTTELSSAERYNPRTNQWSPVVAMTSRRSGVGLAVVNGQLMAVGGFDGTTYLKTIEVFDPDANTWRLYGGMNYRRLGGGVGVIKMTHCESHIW

T5: KLHL12 (Homo sapiens, UniProt Q53G59)
T5 sequence (Q53G59 1-568): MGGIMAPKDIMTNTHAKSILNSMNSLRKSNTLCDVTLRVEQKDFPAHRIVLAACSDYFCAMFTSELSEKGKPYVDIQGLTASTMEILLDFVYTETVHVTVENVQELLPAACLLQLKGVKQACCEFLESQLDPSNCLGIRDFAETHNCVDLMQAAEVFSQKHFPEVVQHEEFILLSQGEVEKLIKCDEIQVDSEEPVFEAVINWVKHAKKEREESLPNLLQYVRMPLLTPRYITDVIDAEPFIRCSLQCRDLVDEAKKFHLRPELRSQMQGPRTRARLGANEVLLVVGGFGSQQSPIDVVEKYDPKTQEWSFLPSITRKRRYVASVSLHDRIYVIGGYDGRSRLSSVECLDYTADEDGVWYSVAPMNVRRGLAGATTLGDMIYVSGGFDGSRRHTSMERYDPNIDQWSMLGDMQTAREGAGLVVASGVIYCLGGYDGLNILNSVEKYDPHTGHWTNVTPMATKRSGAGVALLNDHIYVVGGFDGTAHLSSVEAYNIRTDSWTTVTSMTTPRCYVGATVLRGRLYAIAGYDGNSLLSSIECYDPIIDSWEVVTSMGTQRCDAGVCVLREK

T6: KLHL20 Kelch domain (human, UniProt Q9Y2M5 317-603)
T6 sequence (looked up): T1 sequence (Q9Y2M5 317-603 K498A) with A182K


What was measured:
BRD2, BRD3, and BRD4 = assay: Degradation of BET proteins BRD2, BRD3 and BRD4 in PC3 cells; assay type: cell-based, human; details: 5 μM, 4 h
Procedure, shortened: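 PC3 cells in DMEM with 10% FBS were plated in 24-well plates 24 h before dosing. They got fresh medium with 5 μM test compound or reference degraders, or DMSO as reference, for 4 h. Cells were washed in TBS/0.05% Tween 20 and lysed in Tris pH 7.5, NaCl, deoxycholate, glycerol, Triton X-100 and inhibitor buffer. BET proteins were read by Western blot.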

PC3 cells = assay: Cell proliferation, CellTiter-Glo 2.0, PC3; assay type: cell-based, human; details: PC3, 24, 72, and 96 h
Procedure, shortened: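 PC3 prostate cancer cells in DMEM with 10% FBS were seeded in 96-well plates at 50% confluency 24 h beforehand. They were switched to fresh medium with different concentrations of test compound or reference degraders (DMSO-volume negative control) for 24, 72 and 96 h. Cell titre was measured by CellTiter-Glo 2.0 luminescence; SD, N = 3.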

MDA-MB-231 cells = assay: Cell proliferation, CellTiter-Glo 2.0, MDA-MB-231; assay type: cell-based, human; details: MDA-MB-231, 24h, 72h and 96h
Procedure, shortened: (§1)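 Cells kept in DMEM with 10% FBS and seeded in 96-well plates at 50% confluency 24 h before treatment. Medium was then replaced with fresh medium holding the test compound at varying concentrations, or an equal volume of DMSO as negative control. Viable cell titre was read at the end of treatment by CellTiter-Glo 2.0 luminescence.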

hTERT-BJ1 cells = assay: Cytotoxicity in normal human cell line, CellTiter-Glo 2.0; assay type: cell-based; details: hTERT-BJ1, 24h, 72h and 96h
Procedure, shortened: as §1

KLHL20^K498A = target: T1, KLHL20^K498A; assay: FP binding to KLHL20 Kelch mutant K498A; details: FITC-labeled BTR2000
Procedure, shortened: (§2)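 His-tagged wild-type or quick-change point-mutant KLHL20 Kelch domain was expressed in E. coli Rosetta (DE3) (0.3 mM IPTG, 18°C overnight). It was Ni-NTA purified and dialysed into TBS pH 7.5 with 1 mM DTT. Protein at 0–15 μM was incubated with 20 nM FITC-labelled peptide for 30 min at 4°C in 1× TBS/1 mM DTT. FP was read at 485/528 nm; LAAAV peptide served as negative control.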

KLHL20^H499G = target: T2, KLHL20^H499G; assay: FP binding to KLHL20 Kelch mutant H499G; details: FITC-labeled BTR2000
KLHL20^L592G = target: T3, KLHL20^L592G; assay: FP binding to KLHL20 Kelch mutant L592G; details: FITC-labeled BTR2000
Procedure, shortened: as §2

KLHL20 [1] = target: T4, KLHL20; assay type: binding; details: PC3 lysates, immobilized compound
Procedure, shortened: (§3)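 Biotinylated test compound (430 nM) was captured on BSA-blocked NeutrAvidin magnetic beads for 1 h at 4°C. Beads were incubated with PC3 lysate diluted 1:7 to 1.6 mg/mL total protein in TBS, 1 mM DTT, 0.1% BSA and protease/phosphatase inhibitors for 1 h at 4°C. After three TBS/DTT/BSA washes, bound proteins were eluted in Laemmli buffer with 5% BME for Western blotting.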

KLHL12 = target: T5, KLHL12; assay type: binding; details: PC3 lysates, immobilized compound
Procedure, shortened: as §3

KLHL20 [2] = target: T4, KLHL20; assay: MS-based proteomics of pull-down eluates from PC3 lysates; assay type: binding; details: N = 3, control called PGL control in Table S1
Procedure, shortened: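 NeutrAvidin Dynabeads were blocked with 0.1% BSA for 2 h at 4°C and loaded with 430 nM biotinylated compound for 1 h at 4°C. PC3 lysate (1:7 diluted, 1.6 mg/mL total protein, TBS/1 mM DTT/0.1% BSA/inhibitors) was bound for 1 h at 4°C. Beads were washed three times, eluted in Laemmli/5% BME and in-gel trypsin-digested. Eluates were analysed by LC-MS/MS with label-free quantification.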

KLHL20 Kelch domain = target: T6, KLHL20 Kelch domain; assay: fluorescence polarisation

enrichment / binding of KLHL20 in pull-down (KLHL20 [1]) | Kd (KLHL20 Kelch domain) [µM] | Molecule | BET protein degradation (BRD2, BRD3, and BRD4) | further results
– | – | Cc1ncsc1-c1ccc(CNC(=O)[C@@H]2C[C@@H](O)CN2C(=O)[C@@H](NC(=O)COCCOCCOCCNC(=O)C[C@@H]2N=C(c3ccc(Cl)cc3)c3c(sc(C)c3C)-n3c(C)nnc32)C(C)(C)C)cc1 [MZ1] | showed efficacy | cell growth inhibition (PC3 cells): higher efficiency than BTR2004; cell growth inhibition (MDA-MB-231 cells): higher efficiency than BTR2004; normal cell cytotoxicity (hTERT-BJ1 cells): some degree of cytotoxicity
no binding to KLHL20 | – | cyclized CPGLC: BTR2000 with the aspartic acid mutated; KLHL20-binding deficient cyclized peptide ({Lys(Biotin)-PEG3′}-CPGLC-NH2; linker 1-5 via mXylylene) | – | –
no binding to KLHL20 | – | cyclized CPDAC: BTR2000 with the leucine mutated; KLHL20-binding deficient cyclized peptide (CPDAC-NH2; linker 1-5 via mXylylene) | – | –
– | – | COc1cc(C(=O)NCCOCCOCCOCCNC(=O)C[C@@H]2N=C(c3ccc(Cl)cc3)c3c(sc(C)c3C)-n3c(C)nnc32)ccc1NC(=O)[C@@H]1N[C@@H](CC(C)(C)C)[C@](C#N)(c2ccc(Cl)cc2F)[C@H]1c1cccc(Cl)c1F [A1874] | not effective; also recorded: ineffective | –
– | – | Cc1sc2c(c1C)C(c1ccc(Cl)cc1)=N[C@@H](CC(=O)NCCCCNC(=O)COc1cccc3c1C(=O)N(C1CCC(=O)NC1=O)C3=O)c1nnc(C)n1-2 (stereo partly shown) [dBET1] | showed efficacy | normal cell cytotoxicity (hTERT-BJ1 cells): some degree of cytotoxicity
no binding to KLHL20 | – | CPGAC: cyclized double-mutant of BTR2000 used as pull-down control ({Lys(Biotin)-PEG3′}-CPGAC-NH2; linker 1-5 via mXylylene) | – | –
– | ~0.6 | {FITC}-CPDLC-NH2 (linker 1-5 via mXylylene) [FITC-labeled BTR2000 (macrocycle CPDLC)] | – | –
– | ~0.6 | {FITC}-CPDLVC-NH2 (linker 1-6 via mXylylene) [FITC-labeled macrocycle CPDLVC] | – | –
– | > 5 | {FITC}-LPDLV-NH2 [FITC-labeled linear LPDLV peptide] | – | –

Molecule | enrichment / binding of KLHL20 in pull-down (KLHL20 [1]) | Kd (KLHL20 Kelch domain) [µM] | BET protein degradation (BRD2, BRD3, and BRD4) | further results
CC(C)C[C@@H]1NC(=O)[C@H](CC(=O)O)NC(=O)[C@@H]2CCCN2C(=O)[C@@H](NC(=S)Nc2ccc3c(c2)C(=O)OC32c3ccc(O)cc3Oc3cc(O)ccc32)CSCc2cccc(c2)CSC[C@@H](C(N)=O)NC1=O [BTR2000] ({FITC}-CPDLC-NH2; linker 1-5 via mXylylene) | successfully enriched KLHL20 | – | – | binding to KLHL20^K498A relative to wild type (KLHL20^K498A): important for BTR2000 binding; binding to KLHL20 H499 mutant relative to wild type (KLHL20^H499G): more prominent loss in binding; binding to KLHL20^L592G relative to wild type (KLHL20^L592G): more prominent loss in binding; enrichment of KLHL12 in pull-down (KLHL12): not KLHL12; log2 fold change BTR2000/CPGAC of KLHL20 (KLHL20 [2]): 11
